Measurements reported in ChEMBL document CHEMBL1148018, “Discovery and SAR development of thienopyridones: a class of small molecule AMPK activators” (Bioorg Med Chem Lett, 2007).
Active and inactive are the calls of the source. No cut-off for these calls is given here.

Organism: Rattus norvegicus
Assay: (§1) Activation of AMPK in rat liver assessed as SAMS peptide phosphorylation
Format: functional, tissue-based
Summary of the method: (§2)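 Kinase activity is read as phosphorylation of the SAMS peptide substrate. Substrate concentration is 20 in standard assays and 100 in additivity assays.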

| Compound | Activity |
| --- | --- |
| O=c1[nH]c2scc(-c3ccccc3)c2c(O)c1-c1ccccc1 | inactive |
| CN(C)c1c(O)c2c(-c3ccccc3)csc2[nH]c1=O | inactive |
| Cn1c(=O)c(C#N)c(N)c2c(-c3ccc(Br)cc3)csc21 | inactive |
| N#Cc1c(O)c2c(-c3ccccc3)c([N+](=O)[O-])sc2[nH]c1=O | inactive |
| Cn1c(=O)c(C#N)c(O)c2c(-c3ccc(Cl)cc3)csc21 | inactive |
| N#Cc1c(O)c2c(-c3ccccc3)c(-c3ccccc3O)sc2[nH]c1=O | inactive |
| Cn1c(=O)c(C#N)c(O)c2c(-c3ccccc3)csc21 | inactive |
| COc1c(C#N)c(=O)[nH]c2scc(-c3ccccc3)c12 | inactive |
| Cn1c(=O)c(C#N)c(O)c2c(-c3ccc(Br)cc3)c(F)sc21 | inactive |
| O=c1cc(O)c2c(-c3ccccc3)csc2[nH]1 | inactive |

Test system: not listed separately
Assay: as §1
Format: functional, tissue-based
Summary of the method: as §2

| Compound | EC50 |
| --- | --- |
| C=CCc1ccc(-c2csc3[nH]c(=O)c(C#N)c(O)c23)cc1 | 40 µM |
| COCOc1ccc(-c2csc3[nH]c(=O)c(C#N)c(O)c23)cc1 | 8 µM |
| O=c1[nH]c2scc(-c3ccccc3)c2c(O)c1-c1cccs1 | 183 µM |
| N#Cc1c(O)c2c(-c3cccc(O)c3)csc2[nH]c1=O | 38 µM |
| N#Cc1c(O)c2c(-c3ccc(Cl)cc3)csc2[nH]c1=O | 81 µM |
| O=c1[nH]c2scc(-c3ccccc3)c2c(O)c1Cl | 88 µM |
| N#Cc1c(O)c2c(-c3ccc4c(c3)OCO4)csc2[nH]c1=O | 20 µM |
| N#Cc1c(O)c2c(-c3ccc(Br)cc3)csc2[nH]c1=O | 72 µM |
| N#Cc1c(O)c2c(-c3ccc(O)cc3)c(Cl)sc2[nH]c1=O | 2 µM |
| N#Cc1c(O)c2c(-c3ccc(F)cc3)c(Br)sc2[nH]c1=O | 10 µM |
| COC(=O)c1ccc(-c2csc3[nH]c(=O)c(C#N)c(O)c23)cc1 | 55 µM |
| N#Cc1c(O)c2c(-c3ccc(O)cc3)csc2[nH]c1=O | 20 µM |
| N#Cc1c(O)c2c(-c3ccccc3)csc2[nH]c1=O | 38 µM |
| COC(=O)c1c(O)c2c(-c3ccccc3)csc2[nH]c1=O | 175 µM |
| N#Cc1c(O)c2c(-c3ccccc3)c(Br)sc2[nH]c1=O | 5.8 µM |
| N#Cc1c(O)c2c(-c3ccc(F)cc3)csc2[nH]c1=O | 84 µM |
| N#Cc1c(O)c2c(-c3ccccc3)c(Cl)sc2[nH]c1=O | 3.7 µM |
| COc1cccc(-c2c(O)c3c(-c4ccccc4)csc3[nH]c2=O)c1 | 180 µM |
